Experimental data as given in ChEMBL document CHEMBL4011623, “Development of 1-((1,4-trans)-4-Aryloxycyclohexyl)-3-arylurea Activators of Heme-Regulated Inhibitor as Selective Activators of the Eukaryotic Initiation Factor 2 Alpha (eIF2α) Phosphorylation Arm of the Integrated Endoplasmic Reticulum Stress Response” (J Med Chem, 2017).
The source made the active and inactive calls. The calls are words filed in the database; no cut-off is given here.

Columns and labels:
[1] = molecular target: Eukaryotic translation initiation factor 2-alpha kinase 1 (Mus musculus) (UniProt Q9Z2R9); assay: Activation of HRI in mouse KLN cells transfected with 5'UTR of ATF-4 mRNA fused firefly luciferase mRNA and 5'UTR lacking uORF fused renila luciferase mRNA assessed as increase in eIF2alpha phosphorylation by measuring ratio of firefly luciferase to renila luciferase at 1.25 uM after 16 hrs; type: cell-based
[2] = molecular target: Eukaryotic translation initiation factor 2-alpha kinase 1 (Mus musculus) (UniProt Q9Z2R9); assay: Activation of HRI in mouse KLN cells transfected with 5'UTR of ATF-4 mRNA fused firefly luciferase mRNA and 5'UTR lacking uORF fused renila luciferase mRNA assessed as increase in eIF2alpha phosphorylation by measuring ratio of firefly luciferase to renila luciferase at 5 uM after 16 hrs; type: cell-based
[3] = Antiproliferative activity against human CRL2813 cells after 5 days by sulforhodamine B assay; type: functional, cell-based; settings: CRL2813, 120 h
Outline: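 CRL-2813 melanoma cells grown 5 days with 0.5–20 μM compound, then fixed in cold 10% TCA and stained with sulforhodamine B. Bound dye measured. Growth % = 100×(T−T0)/(C−T0), with T0 at time zero. IC50 is the concentration giving 50% growth inhibition.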

[4] = molecular target: Eukaryotic translation initiation factor 2-alpha kinase 1 (Mus musculus) (UniProt Q9Z2R9); assay: Activation of HRI in mouse KLN cells transfected with 5'UTR of ATF-4 mRNA fused firefly luciferase mRNA and 5'UTR lacking uORF fused renila luciferase mRNA assessed as increase in eIF2alpha phosphorylation by measuring ratio of firefly luciferase to renila luciferase after 16 hrs; type: cell-based
[5] = molecular target: Eukaryotic translation initiation factor 2-alpha kinase 1 (Homo sapiens) (UniProt Q9BQI3); assay: Activation of HRI in human CRL2813 cells assessed as increase in eIF2alpha phosphorylation at 5 uM after 2 hrs by Western blot analysis; type: cell-based
Outline: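 Adherent CRL-2813 melanoma cells exposed to 5 μM for 2 h. Lysates immunoblotted with anti-phosphoserine-51 eIF2α and anti-total eIF2α antibodies after BCA normalization and SDS-PAGE. Gels representative of three independent experiments.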

[6] = molecular target: Eukaryotic translation initiation factor 2-alpha kinase 1 (Homo sapiens) (UniProt Q9BQI3); assay: Activation of HRI in human CRL2813 cells assessed as increase in CHOP protein expression at 5 uM after 8 hrs by Western blot analysis; type: cell-based
Outline: (§1)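 CRL-2813 cells at 70% confluence in serum-containing, antibiotic-free medium; treated at 5 μM for 8 h. Lysed in M-PER on ice for 30 min, equal protein by BCA, SDS-PAGE and immunoblot for CHOP, cyclin D1 and β-actin. Blots representative of three independent experiments.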

[7] = molecular target: Eukaryotic translation initiation factor 2-alpha kinase 1 (Homo sapiens) (UniProt Q9BQI3); assay: Activation of HRI in human CRL2813 cells assessed as induction of CHOP mRNA level at 5 uM by real-time PCR relative to 18S RNA; type: cell-based
Outline: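 Fold induction of CHOP mRNA in cells treated at 5 μM, normalized to 18S RNA and expressed relative to DMSO (set to 1). Triplicate samples, three independent experiments, mean ± SEM.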

[8] = molecular target: Eukaryotic translation initiation factor 2-alpha kinase 1 (Homo sapiens) (UniProt Q9BQI3); assay: Activation of HRI in human CRL2813cells assessed as decrease in cyclin D1 protein expression at 5 uM after 8 hrs by Western blot analysis; outline: as §1
[9] = Effect on beta actin protein expression in human CRL2813 cells at 5 uM after 8 hrs by Western blot analysis; type: ADME, cell-based; settings: crl2813, 8 h; outline: as §1
[10] = Antitumor activity against human CRL2813 cells xenografted in NU008 nude mouse assessed as tumor growth inhibition at 150 mg/kg, ip qd administered for 4 days followed by 4 days off and 3 days on for total 28 days relative to control; type: functional; settings: read-out: TGI
Outline: (§2)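 Male nude mice injected s.c. with CRL-2813 cells; once tumors reached 100–150 mm3, randomized into groups of nine. Given i.p. q.d. at 150 or 37.5 mg/kg (4 days on, 4 off, 3 on; 28 days total) in NMP/Cremophor EL/water at 1 μl/g. Vehicle controls received the mixture alone. Body weight measured twice weekly; tumors by caliper weekly. Mean ± SEM.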

[11] = Antitumor activity against human CRL2813 cells xenografted in NU008 nude mouse assessed as tumor growth inhibition at 37.5 mg/kg, ip qd administered for 4 days followed by 4 days off and 3 days on for total 28 days relative to control; type: functional; settings: read-out: TGI; outline: as §2
CRL2813 = assay: Antitumor activity against human CRL2813 cells xenografted in ip dosed NU008 nude mouse assessed as tumor growth inhibition administered qd for 4 days followed by 4 days off and 3 days on for total 28 days; type: functional, organism-based; outline: as §2
Mus musculus [12] = assay: Induction of eIF2alpha phosphorylation in tumor of NU008 nude mouse xenografted with human CRL2813 cells at 37.5 to 150 mg/kg, ip qd administered for 3 days by Western blot analysis; type: functional, organism-based
Outline: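 Mice bearing ~200 mm3 CRL-2813 xenografts injected on three consecutive days with vehicle or the same doses used in the efficacy study. Tumors excised, lysed and immunoblotted for phosphorylated and total eIF2α.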

[13] = Tmax in NU008 nude mouse xenografted with human CRL2813 cells at 40 mg/kg, ip by LC-MS analysis; type: ADME, organism-based; settings: in vivo
Outline: (§3)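 Single i.p. dose of 40 mg/kg. Blood sampled before and at 0.5, 1, 2, 4, 6, 24, 48 and 72 h, mixed with 0.1% EDTA. Whole-blood levels quantified by LC-MS/MS (C18 column at 45 °C) against a standard curve. At least three mice per time point, mean ± SEM.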

[14] = Apparent half life in NU008 nude mouse xenografted with human CRL2813 cells at 40 mg/kg, ip by LC-MS analysis; type: ADME, organism-based; settings: in vivo, read-out: t1/2(app) (converted); outline: as §3
Mus musculus [15] = assay: Neurotoxicity in NU008 nude mouse xenografted with human CRL2813 cells at 150 mg/kg, ip qd administered for 4 days followed by 4 days off and 3 days on for total 28 days; type: toxicity, organism-based; settings: in vivo
Outline: (§4)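 Xenograft-bearing nude mice dosed i.p. on the 28-day intermittent schedule (150 or 37.5 mg/kg in NMP/Cremophor EL/water). Euthanized at the end of treatment; organs harvested, fixed and examined histopathologically.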

Mus musculus [16] = assay: Cardiotoxicity in NU008 nude mouse xenografted with human CRL2813 cells at 150 mg/kg, ip qd administered for 4 days followed by 4 days off and 3 days on for total 28 days; type: toxicity, organism-based; settings: in vivo; outline: as §4
Mus musculus [17] = assay: Nephrotoxicity in NU008 nude mouse xenografted with human CRL2813 cells at 150 mg/kg, ip qd administered for 4 days followed by 4 days off and 3 days on for total 28 days; type: toxicity, organism-based; settings: in vivo; outline: as §4
Mus musculus [18] = assay: Hepatotoxicity in NU008 nude mouse xenografted with human CRL2813 cells at 150 mg/kg, ip qd administered for 4 days followed by 4 days off and 3 days on for total 28 days; type: toxicity, organism-based; settings: in vivo; outline: as §4
Mus musculus [19] = assay: Toxicity in NU008 nude mouse xenografted with human CRL2813 cells assessed as histopathologic change in bone marrow at 150 mg/kg, ip qd administered for 4 days followed by 4 days off and 3 days on for total 28 days; type: organism-based; settings: in vivo; outline: as §4
Mus musculus [20] = assay: Toxicity in NU008 nude mouse xenografted with human CRL2813 cells assessed as histopathologic change in spleen at 150 mg/kg, ip qd administered for 4 days followed by 4 days off and 3 days on for total 28 days; type: organism-based; settings: in vivo; outline: as §4
Mus musculus [21] = assay: Toxicity in NU008 nude mouse xenografted with human CRL2813 cells assessed as body weight change at 150 mg/kg, ip qd administered for 4 days followed by 4 days off and 3 days on for total 28 days; type: organism-based; settings: in vivo; outline: as §2
Mus musculus [22] = assay: Toxicity in NU008 nude mouse xenografted with human CRL2813 cells assessed as body weight change at 37.5 mg/kg, ip qd administered for 4 days followed by 4 days off and 3 days on for total 28 days; type: organism-based; settings: in vivo; outline: as §2

Eukaryotic translation initiation factor 2-alpha kinase 1 (Mus musculus), sequence (Q9Z2R9 whole entry, the tested form may be a part): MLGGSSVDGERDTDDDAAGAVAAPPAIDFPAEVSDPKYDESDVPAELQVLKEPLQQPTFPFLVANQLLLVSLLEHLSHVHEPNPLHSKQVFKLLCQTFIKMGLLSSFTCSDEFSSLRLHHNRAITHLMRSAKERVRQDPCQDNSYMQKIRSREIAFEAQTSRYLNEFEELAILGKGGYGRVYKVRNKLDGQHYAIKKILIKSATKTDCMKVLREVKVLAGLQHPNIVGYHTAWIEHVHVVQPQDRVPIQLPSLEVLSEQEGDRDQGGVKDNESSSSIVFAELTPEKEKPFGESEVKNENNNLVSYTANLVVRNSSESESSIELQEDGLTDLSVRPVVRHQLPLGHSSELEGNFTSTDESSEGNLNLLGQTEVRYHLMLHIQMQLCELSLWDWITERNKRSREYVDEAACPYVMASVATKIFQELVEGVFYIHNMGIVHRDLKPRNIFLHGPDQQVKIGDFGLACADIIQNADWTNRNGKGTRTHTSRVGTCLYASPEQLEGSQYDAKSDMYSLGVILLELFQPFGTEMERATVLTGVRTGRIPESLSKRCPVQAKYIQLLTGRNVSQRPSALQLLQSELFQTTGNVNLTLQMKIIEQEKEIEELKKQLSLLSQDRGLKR
Eukaryotic translation initiation factor 2-alpha kinase 1 (Homo sapiens), sequence (Q9BQI3 whole entry): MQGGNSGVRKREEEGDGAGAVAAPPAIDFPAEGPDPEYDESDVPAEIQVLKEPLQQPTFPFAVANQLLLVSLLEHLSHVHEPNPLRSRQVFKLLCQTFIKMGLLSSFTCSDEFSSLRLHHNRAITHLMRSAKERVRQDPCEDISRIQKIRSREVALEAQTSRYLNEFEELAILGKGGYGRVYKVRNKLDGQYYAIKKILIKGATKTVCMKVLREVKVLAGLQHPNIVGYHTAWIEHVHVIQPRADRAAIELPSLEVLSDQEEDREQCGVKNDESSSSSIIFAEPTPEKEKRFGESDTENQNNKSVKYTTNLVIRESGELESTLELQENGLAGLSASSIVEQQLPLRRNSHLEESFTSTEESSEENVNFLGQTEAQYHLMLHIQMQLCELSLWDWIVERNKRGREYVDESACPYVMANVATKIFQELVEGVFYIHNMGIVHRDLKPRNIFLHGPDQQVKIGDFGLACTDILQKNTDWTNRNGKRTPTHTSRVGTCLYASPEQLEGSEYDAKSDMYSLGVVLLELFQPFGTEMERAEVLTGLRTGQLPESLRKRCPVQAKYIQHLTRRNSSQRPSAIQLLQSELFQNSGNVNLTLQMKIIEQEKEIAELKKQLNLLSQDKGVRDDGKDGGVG

Row | SMILES | Ratio [1] | Ratio [2] | Activity [4] | Activity [5] | Activity [6] | fold change (FC) [7] | Activity [8] | IC50 [3] [µM] | Activity [9] | other results
1 | N#Cc1cc(NC(=O)N[C@H]2CC[C@H](Oc3ccc(C(F)(F)F)cc3)CC2)cc(C(F)(F)F)c1 | 5.65 | 13.2 | Dose-dependent effect | Active | Active | 9.87 | Active | 0.25 | Non-Toxic | inhibition in vivo at 150 mg/kg [10]: 90%; inhibition in vivo at 37.5 mg/kg [11]: 50%; TGI (CRL2813): Dose-dependent effect; Activity (Mus musculus [12]): Active; Tmax [13]: 6 to 24 h; half-life [14]: 40 h; Activity (Mus musculus [15]): Non-Toxic; Activity (Mus musculus [16]): Non-Toxic; Activity (Mus musculus [17]): Non-Toxic; Activity (Mus musculus [18]): Non-Toxic; Activity (Mus musculus [19]): Non-Toxic; Activity (Mus musculus [20]): Non-Toxic; Activity (Mus musculus [21]): < 10%; Activity (Mus musculus [22]): < 10%
2 | O=C(Nc1cccc(C(F)(F)F)c1)N[C@H]1CC[C@H](Oc2ccc(C(F)(F)F)cc2)CC1 | 3.23 | 10.2 | Dose-dependent effect | Active | Active | 4.72 | Active | 0.54 | Non-Toxic | –
3 | O=C(Nc1cc(C(F)(F)F)cc(C(F)(F)F)c1)N[C@H]1CC[C@H](Oc2ccc(C(F)(F)F)cc2)CC1 | 8.58 | 30.7 | Dose-dependent effect | Active | Active | 14.5 | Active | 0.45 | Non-Toxic | –
4 | N#Cc1ccc(NC(=O)N[C@H]2CC[C@H](Oc3ccc(C(F)(F)F)cc3)CC2)cc1 | 3.38 | 11.6 | Dose-dependent effect | Active | Active | 12.8 | Active | 0.49 | Non-Toxic | –

Continued, in another order:

Row | Ratio [1] | Ratio [2] | Activity [4] | Activity [5] | Activity [6] | fold change (FC) [7] | Activity [8] | SMILES | IC50 [3] [µM] | Activity [9] | other results
5 | 5.2 | 13.6 | Dose-dependent effect | Active | Active | 11.9 | Active | O=C(Nc1cccc(OC(F)(F)F)c1)N[C@H]1CC[C@H](Oc2ccc(C(F)(F)F)cc2)CC1 | 0.92 | Non-Toxic | –
6 | 5.54 | 7.75 | Dose-dependent effect | Active | Active | 6.21 | Active | N#Cc1ccc(NC(=O)N[C@H]2CC[C@H](Oc3ccc(C(F)(F)F)cc3)CC2)cc1C#N | 2.01 | Non-Toxic | –
